ChEMBL document CHEMBL4339251, “Prenylated Bibenzyls from the Chinese Liverwort Radula constricta and Their Mitochondria-Derived Paraptotic Cytotoxic Activities” (J Nat Prod, 2019)
Activity calls are given as the source filed them. No cut-off for these calls is given here.

Tests used:
[1] = system: A549; assay: Cytotoxicity in human A549 cells assessed as reduction in cell viability incubated for 48 hrs by MTT assay; assay type: functional, cell-based; details: A549, 48 h
Method in brief: (§1)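 MTT viability. U251 and NCI-H1299 were grown in DMEM, the other lines in RPMI 1640, each with 10% FBS, penicillin and streptomycin, at 37 °C in 5% CO2. Cells were seeded in 96-well plates overnight and exposed to a range of concentrations. MTT (5 mg/mL) was added for 4 h, formazan was dissolved in DMSO and absorbance read at 570 nm. Three independent experiments.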

[2] = system: A549; assay: Induction of cytoplasmic vacuolization in human A549 cells at 10 uM measured within 3 hrs by optical microscopy; assay type: functional, cell-based
Method in brief: (§2)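 Morphology. A549 or NCI-H1299 cells were treated at 10 μM and vacuole formation was followed by optical microscopy at the indicated times.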

[3] = system: NCI-H1299; assay: Cytotoxicity in human NCI-H1299 cells assessed as reduction in cell viability incubated for 48 hrs by MTT assay; assay type: functional, cell-based; details: NCI-H1299, 48 h; method in brief: as §1
[4] = system: SMMC-7721; assay: Cytotoxicity in human SMMC7721 cells assessed as reduction in cell viability incubated for 48 hrs by MTT assay; assay type: functional, cell-based; details: SMMC-7721, 48 h; method in brief: as §1
[5] = system: MCF7; assay: Cytotoxicity in human MCF7 cells assessed as reduction in cell viability incubated for 48 hrs by MTT assay; assay type: functional, cell-based; details: MCF7, 48 h; method in brief: as §1
[6] = system: U-251; assay: Cytotoxicity in human U251 cells assessed as reduction in cell viability incubated for 48 hrs by MTT assay; assay type: functional, cell-based; details: U-251, 48 h; method in brief: as §1
[7] = system: SW-620; assay: Cytotoxicity in human SW620 cells assessed as reduction in cell viability incubated for 48 hrs by MTT assay; assay type: functional, cell-based; details: SW-620, 48 h; method in brief: as §1
[8] = system: HT-29; assay: Cytotoxicity in human HT-29 cells assessed as reduction in cell viability incubated for 48 hrs by MTT assay; assay type: functional, cell-based; details: HT-29, 48 h; method in brief: as §1
[9] = system: KB; assay: Cytotoxicity in human KB cells assessed as reduction in cell viability incubated for 48 hrs by MTT assay; assay type: functional, cell-based; method in brief: as §1
[10] = system: A549; assay: Induction of cytoplasmic vacuolization in human A549 cells; assay type: functional, cell-based
[11] = system: NCI-H1299; assay: Induction of cytoplasmic vacuolization in human NCI-H1299 cells at 10 uM measured within 3 hrs by optical microscopy; assay type: functional, cell-based; method in brief: as §2
[12] = system: A549; assay: Induction of apoptosis in human A549 cells assessed as early apoptotic cells at 10 uM by annexinV-FITC and propidium iodide staining based flow cytometric analysis (reference value: 1.47%); assay type: functional
[13] = system: A549; assay: Induction of apoptosis in human A549 cells assessed as late apoptotic cells at 10 uM by annexinV-FITC and propidium iodide staining based flow cytometric analysis (reference value: 3.14%); assay type: functional
[14] = system: A549; assay: Induction of apoptosis in human A549 cells assessed as necrotic cells at 10 uM by annexinV-FITC and propidium iodide staining based flow cytometric analysis (reference value: 1.44%); assay type: functional
[15] = system: A549; assay: Induction of apoptosis in human A549 cells assessed as late apoptotic cells at 20 uM by annexinV-FITC and propidium iodide staining based flow cytometric analysis (reference value: 3.14%); assay type: functional
[16] = system: NCI-H1299; assay: Induction of apoptosis in human NCI-H1299 cells assessed as late apoptotic cells at 10 uM by annexinV-FITC and propidium iodide staining based flow cytometric analysis (reference value: 3.29%); assay type: functional
[17] = system: NCI-H1299; assay: Induction of apoptosis in human NCI-H1299 cells assessed as necrotic cells at 10 uM by annexinV-FITC and propidium iodide staining based flow cytometric analysis (reference value: 3.17%); assay type: functional
[18] = system: NCI-H1299; assay: Induction of apoptosis in human NCI-H1299 cells assessed as late apoptotic cells at 20 uM by annexinV-FITC and propidium iodide staining based flow cytometric analysis (reference value: 3.29%); assay type: functional
[19] = system: NCI-H1299; assay: Induction of apoptosis in human NCI-H1299 cells assessed as necrotic cells at 20 uM by annexinV-FITC and propidium iodide staining based flow cytometric analysis (reference value: 3.17%); assay type: functional
[20] = system: NCI-H1299; assay: Induction of apoptosis in human NCI-H1299 cells assessed as induction of PARP cleavage at 2.5 to 10 uM incubated for 24 hrs by Western blot analysis; assay type: functional, cell-based
Method in brief: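 Western blot. Cells were cultured overnight in six-well plates, then exposed to various concentrations for 24 h before immunoblotting.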

[21] = system: NCI-H1299; assay: Induction of cytoplasmic vacuolization in human NCI-H1299 cells at 10 uM treated for 3 hrs after pre-treatment with pan-caspase inhibitor Z-VAD-FMK for 1 hr by optical microscopy; assay type: functional, cell-based
Method in brief: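 Caspase-inhibitor morphology. Cells were treated with DMSO, 20 μM Z-VAD-FMK, 10 μM compound, or the combinations for 3 h, then imaged by optical microscopy.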

[22] = system: NCI-H1299; assay: Cytotoxicity in human NCI-H1299 cells assessed as reduction in cell viability at 5 uM incubated for 24 hrs in presence of pan-caspase inhibitor Z-VAD-FMK by MTT assay; assay type: functional, cell-based
[23] = system: A549; assay: Induction of mitochondria-derived paraptosis in human A549 cells assessed as formation of fluorescent vacuoles after 3 hrs by Mito-Tracker staining based fluorescence microscopy; assay type: functional, cell-based
Method in brief: (§3)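 Live-cell imaging. Treated cells on coverslips were stained with Mito-Tracker Red (100 nM) at 37 °C for 30 min, washed three times with PBS and stained with Hoechst 33342 (10 μg/mL) for 15 min. Images were taken by confocal or fluorescence microscopy at the indicated times.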

[24] = system: NCI-H1299; assay: Induction of mitochondria-derived paraptosis in human NCI-H1299 cells assessed as formation of fluorescent vacuoles after 3 hrs by Mito-Tracker staining based fluorescence microscopy; assay type: functional, cell-based; method in brief: as §3
[25] = system: NCI-H1299; assay: Induction of mitochondria-derived paraptosis in human NCI-H1299 cells assessed as formation of fusion among swollen mitochondria after 6 to 24 hrs by Mito-Tracker staining based fluorescence microscopy; assay type: functional, cell-based; method in brief: as §3
[26] = system: NCI-H1299; assay: Induction of mitochondria-derived paraptosis in human NCI-H1299 cells assessed as induction of HMGB1 translocation from nucleus to cytoplasm at 10 uM incubated for 24 hrs by immunofluorescence staining; assay type: functional, cell-based
Method in brief: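 HMGB1 immunofluorescence. Cells were treated at 10 μM for 24 h, fixed in 4% paraformaldehyde for 30 min, permeabilised with 0.3% Triton X-100 for 15 min and blocked with 5% BSA for 30 min. Anti-HMGB1 was applied at 4 °C overnight and the secondary antibody at 37 °C for 1 h. Nuclei were counterstained with DAPI and cells imaged by confocal microscopy.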

[27] = system: NCI-H1299; assay: Induction of mitochondria dysfunction in human NCI-H1299 cells assessed as mitochondrial membrane potential incubated for 1 hr by JC-1 dye based flow cytometry relative to 0 hrs control; assay type: functional
Method in brief: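 Membrane potential. After treatment for the indicated times, ΔΨm was measured by JC-1 (5 μg/mL) staining and flow cytometry, relative to the 0 h control. Mean ± SD, n = 3.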

[28] = system: NCI-H1299; assay: Induction of ROS generation in human NCI-H1299 cells by DCFH-DA staining based flow cytometry; assay type: functional, cell-based; details: TDE = time-dependent effect
Method in brief: (§4)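 ROS by flow cytometry. Cells were exposed for the indicated times, then stained with DCFH-DA (10 μM). DCF mean fluorescence intensity was compared with untreated control. Mean ± SD, n = 3.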

[29] = system: NCI-H1299; assay: Induction of ROS generation in human NCI-H1299 cells after 1 hr by DCFH-DA staining based flow cytometry relative to untreated control; assay type: functional; method in brief: as §4

With `COC(=O)c1c(CCc2ccccc2)cc(O)c(CC=C(C)C)c1O` the IC50 [1] was 6 µM, the Activity [2] was “Active” and the IC50 [3] was 5.1 µM. For the same molecule, the IC50 [4] was 8.6 µM, the IC50 [5] was 10.2 µM and the IC50 [6] was 9 µM. For the same molecule, the IC50 [7] was 6.3 µM, the IC50 [8] was 5 µM and the IC50 [9] was 6.7 µM. For the same molecule, the Activity [10] was “Active”, the Activity [11] was “Active” and the Activity [12] was 0.75%. It also gave an Activity [13] of 3.39%, an Activity [14] of 2.02% and an Activity [15] of 4.14%. The Activity [16] was 3.36%, the Activity [17] was 3.75% and the Activity [18] was 2.95%. For the same molecule, the Activity [19] was 3.49%, the Activity [20] was “inactive” and the Activity [21] was “Active”. For the same molecule, the Activity [22] was “Active”, the Activity [23] was “Active” and the Activity [24] was “Active”. The Activity [25] was “Active”, the Activity [26] was “Active” and the Activity [27] was 25%. The Activity [28] was “Tde” and the “fold change (FC)” value [29] was 30.
